Broadly, the IC50 is the concentration needed to halve the response being measured.

Calls of active or inactive are those of the source. The rule behind the calls is not given here.

The subject of data set [1] is MDA-MB-231. Briefly: Antitumor activity against human MDA-MB-231 cells xenografted in BALB/c athymic nude mouse assessed as tumor weight at 30 mg/kg, ig administered every 2 days for 18 days (reference value: 1.7 +/- 0.84 g). Type of data set: functional. In outline:
(§1)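 Nude mice with established MDA-MB-231 xenografts dosed intragastrically every 2 days for 18 days; vehicle control group; n=4 per group. Tumor volume estimated over time and compared by two-way repeated-measures ANOVA; dissected tumors weighed at end. Data as mean ±SD.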
(A xenograft is tissue or cells of one species grown in another, often human tumour cells in immunodeficient mice.)

Data set [2] has as its system Mus musculus. Put plainly: Toxicity in BALB/c athymic nude mouse xenografted with human MDA-MB-231 cells assessed as effect on RDW-SD level at 30 mg/kg, ig administered every 2 days for 18 days measured post last dose. The data set is classed as organism-based. The conditions noted are these: in vivo, po. The method in brief: (§2)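 After the 18-day intragastric course (every 2 days), blood cell counts taken from untreated, vehicle and dosed mice; groups compared by unpaired two-tailed t-test; mean ±SD, n=4.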

For data set [3], the target named is Voltage-gated inwardly rectifying potassium channel KCNH2 (Homo sapiens, UniProt Q12809). Put plainly: Inhibition of human ERG expressed in CHO cells at -80 mV holding potential by whole-cell patch clamp method. Type of data set: cell-based. (The patch-clamp technique gives a direct electrical read-out from membranes.)
Sequence of Voltage-gated inwardly rectifying potassium channel KCNH2 (Q12809 whole entry): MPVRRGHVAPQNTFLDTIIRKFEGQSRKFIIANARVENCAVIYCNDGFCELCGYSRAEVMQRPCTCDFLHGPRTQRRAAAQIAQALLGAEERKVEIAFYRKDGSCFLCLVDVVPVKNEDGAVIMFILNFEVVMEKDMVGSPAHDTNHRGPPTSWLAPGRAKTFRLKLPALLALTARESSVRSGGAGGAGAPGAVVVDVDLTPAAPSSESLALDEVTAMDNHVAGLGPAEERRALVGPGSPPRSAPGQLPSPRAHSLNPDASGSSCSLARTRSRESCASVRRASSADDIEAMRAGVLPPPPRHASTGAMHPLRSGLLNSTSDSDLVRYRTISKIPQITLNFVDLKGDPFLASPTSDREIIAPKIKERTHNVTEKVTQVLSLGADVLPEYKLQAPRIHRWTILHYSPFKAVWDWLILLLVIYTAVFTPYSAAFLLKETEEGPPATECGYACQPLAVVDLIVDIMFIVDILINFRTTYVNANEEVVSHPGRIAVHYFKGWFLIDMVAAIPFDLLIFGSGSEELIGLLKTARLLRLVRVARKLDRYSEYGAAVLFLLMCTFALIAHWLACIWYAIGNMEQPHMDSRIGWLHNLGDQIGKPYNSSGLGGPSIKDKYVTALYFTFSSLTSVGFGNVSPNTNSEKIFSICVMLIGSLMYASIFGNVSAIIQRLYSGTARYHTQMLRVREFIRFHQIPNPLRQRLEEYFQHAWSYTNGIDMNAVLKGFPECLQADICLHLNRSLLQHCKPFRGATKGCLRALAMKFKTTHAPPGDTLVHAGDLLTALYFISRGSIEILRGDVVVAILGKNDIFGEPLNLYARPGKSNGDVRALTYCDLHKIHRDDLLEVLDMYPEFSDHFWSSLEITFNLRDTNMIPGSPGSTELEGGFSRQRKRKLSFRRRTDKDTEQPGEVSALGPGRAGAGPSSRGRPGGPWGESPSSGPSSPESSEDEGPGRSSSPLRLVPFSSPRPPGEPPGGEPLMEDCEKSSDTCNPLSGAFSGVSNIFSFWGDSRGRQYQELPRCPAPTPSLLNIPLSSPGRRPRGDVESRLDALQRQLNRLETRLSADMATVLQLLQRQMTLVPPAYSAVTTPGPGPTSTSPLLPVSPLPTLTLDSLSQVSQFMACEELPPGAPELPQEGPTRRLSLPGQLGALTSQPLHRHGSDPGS
Data set [4] concerns MDA-MB-231. Put plainly: Antitumor activity against human MDA-MB-231 cells xenografted in BALB/c athymic nude mouse assessed as reduction in tumor size at 30 mg/kg, ig administered every 2 days for 18 days. The data set is classed as functional, organism-based. In outline: as §1
Another data set has as its system MOLT-4. Put plainly: Antiproliferative activity against human MOLT4 cells after 48 hrs by CCK8 assay. The conditions noted are these: Homo sapiens, MOLT-4, 48 h; read-out: IC50. The data set is classed as functional, cell-based.
The next data set has as its target T1, Aurora kinase A (Homo sapiens, UniProt O14965).
T1 sequence (O14965 whole entry): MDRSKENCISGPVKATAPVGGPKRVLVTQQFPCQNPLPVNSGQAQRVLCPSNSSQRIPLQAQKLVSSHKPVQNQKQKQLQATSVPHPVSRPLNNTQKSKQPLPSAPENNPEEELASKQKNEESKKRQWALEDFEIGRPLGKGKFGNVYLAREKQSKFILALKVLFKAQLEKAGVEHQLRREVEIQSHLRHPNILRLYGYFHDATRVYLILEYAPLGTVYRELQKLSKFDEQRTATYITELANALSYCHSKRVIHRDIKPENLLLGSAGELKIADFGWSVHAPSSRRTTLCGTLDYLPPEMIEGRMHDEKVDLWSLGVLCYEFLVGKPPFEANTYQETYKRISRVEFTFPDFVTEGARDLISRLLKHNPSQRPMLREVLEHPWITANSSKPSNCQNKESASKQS
Briefly: Inhibition of Aurora A (unknown origin) using FAM-labelled peptide as substrate pretreated for 10 mins followed by substrate addition and measured after 60 mins by fluorescence assay. The method in brief: (§3)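 Kinase IC50 values are the mean of at least two independent experiments; selectivity is the Aurora A/B ratio of these IC50s.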

The subject of another data set is DU-145. Briefly: Antiproliferative activity against human DU145 cells after 48 hrs by CCK8 assay. Type of data set: functional, cell-based. To be noted: DU-145, 48 h. Background: Formazan colour is commonly taken as a measure of viable cells.
Data set [5] relates to Mus musculus. Briefly: Toxicity in BALB/c athymic nude mouse xenografted with human MDA-MB-231 cells assessed as effect on MCV level at 30 mg/kg, ig administered every 2 days for 18 days measured post last dose. The data set is classed as organism-based. To be noted: in vivo, po. In outline: as §2
Data set [6] concerns Mus musculus. Briefly: Toxicity in BALB/c athymic nude mouse xenografted with human MDA-MB-231 cells assessed as body weight loss at 30 mg/kg, ig administered every 2 days for 18 days measured during compound dosing. To be noted: in vivo, po. The data set is classed as organism-based. The method in brief: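 Xenograft-bearing nude mice dosed intragastrically every 2 days for 18 days; body weight tracked throughout. After treatment ended, liver, lung, kidney and spleen weighed in untreated, vehicle and dosed groups; unpaired two-tailed t-test; mean ±SD, n=4.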

For another data set, the target named is Aurora kinase B (Homo sapiens, UniProt Q96GD4). Put plainly: Inhibition of Aurora B (unknown origin) using FAM-labelled peptide as substrate pretreated for 10 mins followed by substrate addition and measured after 60 mins by fluorescence assay. In outline: as §3
Sequence of Aurora kinase B (Q96GD4 whole entry): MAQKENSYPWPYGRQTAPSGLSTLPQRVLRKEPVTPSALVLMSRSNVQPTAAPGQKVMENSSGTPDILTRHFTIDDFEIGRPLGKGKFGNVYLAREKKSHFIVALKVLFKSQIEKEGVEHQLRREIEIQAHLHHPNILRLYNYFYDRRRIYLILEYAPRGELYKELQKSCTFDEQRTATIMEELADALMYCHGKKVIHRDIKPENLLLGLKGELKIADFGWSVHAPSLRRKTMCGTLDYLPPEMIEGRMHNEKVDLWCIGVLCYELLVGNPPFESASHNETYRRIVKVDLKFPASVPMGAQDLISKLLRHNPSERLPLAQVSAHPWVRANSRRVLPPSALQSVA
Data set [7] relates to MDA-MB-231. Put plainly: Antitumor activity against human MDA-MB-231 cells xenografted in BALB/c athymic nude mouse assessed as tumor growth inhibition at 30 mg/kg, ig administered every 2 days for 18 days relative to control. Type of data set: functional. The conditions noted are these: MDA-MB-231, po, read-out: TGI. The method in brief:
as §1

The test system of data set [8] is Mus musculus. Put plainly: Toxicity in BALB/c athymic nude mouse xenografted with human MDA-MB-231 cells assessed as effect on MCH level at 30 mg/kg, ig administered every 2 days for 18 days measured post last dose. The data set is classed as organism-based. The conditions noted are these: in vivo, po. The method in brief: as §2
In data set [9] the test system is Mus musculus. Put plainly: Toxicity in BALB/c athymic nude mouse xenografted with human MDA-MB-231 cells assessed as effect on HGB level at 30 mg/kg, ig administered every 2 days for 18 days measured post last dose. Type of data set: organism-based. The conditions noted are these: in vivo, po. The method in brief: as §2

`CCOC(=O)C1CCN(c2ccc3c(Nc4cc(C)[nH]n4)nc(-c4ccccc4)nc3c2)CC1`: the Activity is given as 0.85 g with MDA-MB-231 [1]; “Non-Toxic” in the data set on Mus musculus [2]; “Non-Toxic” with Mus musculus [5]; “Non-Toxic” in the data set on Mus musculus [6]; “Non-Toxic” in the data set with Mus musculus [8]; “Non-Toxic” in the data set with Mus musculus [9]. For the same compound, the IC50 in data set [3] was greater than 10 µM; in the data set with MOLT-4, 0.821 µM; at Aurora kinase A, 0.038 µM; in the data set with DU-145, 2.05 µM; on Aurora kinase B it was 2.52 µM. In addition, the outcome with MDA-MB-231 [4] was Active. The inhibition in vivo at 30 mg/kg in the data set with MDA-MB-231 [7] was 45%.

(Values after ChEMBL document CHEMBL4270643, “Structure-based drug design: Synthesis and biological evaluation of quinazolin-4-amine derivatives as selective Aurora A kinase inhibitors” (Eur J Med Chem, 2018).)
